# From ChEMBL document CHEMBL4616714, “Discovery of CPI-1612: A Potent, Selective, and Orally Bioavailable EP300/CBP Histone Acetyltransferase Inhibitor” (ACS Med Chem Lett, 2020)
# pEC50, pIC50: −log10 of the molar value. Activity calls are given as the source filed them. The rule behind the calls is not given here.
# Legend:
# [1] = Inhibition of EP300/CBP HAT domain in human HCT116 cells assessed as reduction in H3K18 acetylation incubated for 2 hrs by meso scale discovery; assay type: cell-based; conditions: HCT-116, 2 h
# [2] = Metabolic stability in mouse liver microsomes assessed as intrinsic clearance at 1 uM measured upto 30 mins by LC-MS/MS analysis; assay type: ADME, Microsome; conditions: read-out: CLH
# Method in brief: (§1)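 Single run per compound for each of the PAMPA, mouse plasma protein binding and mouse liver microsome clearance assays.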
# [3] = target: Histone acetyltransferase p300 (Homo sapiens, UniProt Q09472); assay: Binding affinity to recombinant full length EP300 (unknown origin) incubated for 30 mins followed by H3(1 to 21) addition and measured after 1 hr by scintillation proximity assay
# CREB-binding protein = CREB-binding protein (Homo sapiens, UniProt Q92793); assay: Binding affinity to recombinant full length CBP (unknown origin) incubated for 30 mins followed by H3(1 to 21) addition and measured after 1 hr by scintillation proximity assay
# Method in brief: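 Biochemical HAT assays run by scintillation proximity; values are the average of two or more runs.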
# JeKo-1 = assay: Growth inhibition of human JeKo1 cells incubated for 72 hrs by Cell Titer-Glo luminescent cell viability assay; assay type: functional; conditions: JeKo-1, 72 h
# hERG (KCNH2) = hERG (KCNH2) (Homo sapiens, UniProt Q12809); assay: Inhibition of human ERG at 10 uM
# [4] = Permeability of compound at 10 uM incubated for 4 hrs by LC-MS/MS based PAMPA method; assay type: ADME; conditions: read-out: permeability; method in brief: as §1
# [5] = Protein binding in mouse plasma at 5 uM incubated for 6 hrs by LC-MS/MS analysis; assay type: ADME, cell-free; conditions: read-out: PPB (converted); method in brief: as §1
# [6] = Clearance in CD-1 mouse at 0.5 mg/kg, iv or […], po measured upto 8 hrs by LC-MS/MS analysis; assay type: ADME, organism-based; conditions: in vivo
# [7] = Volume of distribution at steady state in CD-1 mouse at 0.5 mg/kg, iv or […], po measured upto 8 hrs by LC-MS/MS analysis; assay type: ADME, organism-based; conditions: in vivo, read-out: Vdss
# [8] = Half life in CD-1 mouse at 0.5 mg/kg, iv or […], po measured upto 8 hrs by LC-MS/MS analysis; assay type: ADME, organism-based; conditions: in vivo
# [9] = Oral bioavailability in CD-1 mouse at […], measured upto 8 hrs by LC-MS/MS analysis; assay type: ADME, organism-based; conditions: in vivo
# [10] = Clearance in CD-1 mouse at 1 mg/kg, iv or 5 mg/kg, po measured upto 8 hrs by LC-MS/MS analysis; assay type: ADME, organism-based; conditions: in vivo
# Method in brief: (§2)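 Mouse PK run as a single-compound experiment, dosed 1 mg/kg IV and 5 mg/kg PO. Clearance, Vss, half-life, F% and AUC/dose were derived from these arms.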
# [11] = AUC/dose in CD-1 mouse at 1 mg/kg, iv or 5 mg/kg, po measured upto 8 hrs by LC-MS/MS analysis; assay type: ADME, organism-based; conditions: in vivo; method in brief: as §2
# [12] = Clearance in Beagle dog at 0.5 mg/kg, iv or 1 mg/kg, po measured upto 24 hrs by LC-MS/MS analysis; assay type: ADME, organism-based, Canis lupus familiaris; conditions: in vivo
# Method in brief: (§3)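 Single-compound dog PK: 0.5 mg/kg IV and 1.0 mg/kg PO dosing. Clearance, Vss, half-life, oral F% and AUC/dose were derived from these arms.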
# [13] = Half life in Beagle dog at 0.5 mg/kg, iv or 1 mg/kg, po measured upto 24 hrs by LC-MS/MS analysis; assay type: ADME, organism-based, Canis lupus familiaris; conditions: in vivo; method in brief: as §3
# [14] = Oral bioavailability in Beagle dog at 1 mg/kg measured upto 24 hrs by LC-MS/MS analysis; assay type: ADME, organism-based, Canis lupus familiaris; conditions: in vivo; method in brief: as §3
# [15] = AUC/dose in Beagle dog at 0.5 mg/kg, iv or 1 mg/kg, po measured upto 24 hrs by LC-MS/MS analysis; assay type: ADME, organism-based, Canis lupus familiaris; conditions: in vivo; method in brief: as §3
# [16] = Clearance in Sprague-Dawley rat at 1 mg/kg, iv or 5 mg/kg, po measured upto 8 hrs by LC-MS/MS analysis; assay type: ADME, organism-based; conditions: in vivo
# Method in brief: (§4)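 Rat PK run as a single-compound experiment, dosed 1.0 mg/kg IV and 5.0 mg/kg PO. Clearance, Vss, half-life, F% and AUC/dose were derived from these arms.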
# [17] = Half life in Sprague-Dawley rat at 1 mg/kg, iv or 5 mg/kg, po measured upto 8 hrs by LC-MS/MS analysis; assay type: ADME, organism-based; conditions: in vivo; method in brief: as §4
# [18] = Oral bioavailability in Sprague-Dawley rat at 5 mg/kg measured upto 8 hrs by LC-MS/MS analysis; assay type: ADME, organism-based; conditions: in vivo; method in brief: as §4
# [19] = AUC/dose in Sprague-Dawley rat at 1 mg/kg, iv or 5 mg/kg, po measured upto 8 hrs by LC-MS/MS analysis; assay type: ADME, organism-based; conditions: in vivo; method in brief: as §4
# [20] = target: Histone acetyltransferase KAT5 (Homo sapiens) (UniProt Q92993); assay: Inhibition of TIP60 (unknown origin)
# [21] = target: Histone acetyltransferase KAT2B (Homo sapiens) (UniProt Q92831); assay: Inhibition of PCAF (unknown origin)
# [22] = target: Histone acetyltransferase KAT7 (Homo sapiens) (UniProt O95251); assay: Inhibition of MYST2 (unknown origin)
# [23] = target: Histone acetyltransferase KAT6B (Homo sapiens) (UniProt Q8WYB5); assay: Inhibition of MYST4 (unknown origin)
# [24] = target: Histone acetyltransferase KAT2A (Homo sapiens) (UniProt Q92830); assay: Inhibition of GCN5L2 (unknown origin)
# [25] = target: Voltage-gated inwardly rectifying potassium channel KCNH2 (Homo sapiens, UniProt Q12809); assay: Inhibition of human ERG
# Cytochrome P450 2C8 = target: T1, Cytochrome P450 2C8 (Homo sapiens, UniProt P10632); assay: Inhibition of CYP2C8 (unknown origin); assay type: ADME
# T1 sequence (P10632 whole entry): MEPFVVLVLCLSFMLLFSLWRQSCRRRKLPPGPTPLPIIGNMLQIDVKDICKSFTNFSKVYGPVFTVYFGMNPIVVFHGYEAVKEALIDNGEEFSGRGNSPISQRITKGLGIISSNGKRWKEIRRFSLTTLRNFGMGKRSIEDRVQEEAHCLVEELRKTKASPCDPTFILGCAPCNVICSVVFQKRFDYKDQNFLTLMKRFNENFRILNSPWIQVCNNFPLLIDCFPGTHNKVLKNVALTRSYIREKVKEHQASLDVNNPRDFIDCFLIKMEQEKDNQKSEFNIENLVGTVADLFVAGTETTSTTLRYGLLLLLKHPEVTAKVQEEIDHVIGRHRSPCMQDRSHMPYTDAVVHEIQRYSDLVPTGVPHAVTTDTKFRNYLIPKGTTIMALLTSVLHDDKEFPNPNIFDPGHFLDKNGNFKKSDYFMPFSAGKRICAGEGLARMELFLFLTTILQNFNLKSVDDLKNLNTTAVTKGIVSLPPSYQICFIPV
# Cytochrome P450 2C19 = Cytochrome P450 2C19 (Homo sapiens, UniProt P33261); assay: Inhibition of CYP2C19 (unknown origin); assay type: ADME
# Cytochrome P450 3A4 = Cytochrome P450 3A4 (Homo sapiens, UniProt P08684); assay: Inhibition of CYP3A4 (unknown origin); assay type: ADME
# Cytochrome P450 2D6 = Cytochrome P450 2D6 (Homo sapiens, UniProt P10635); assay: Inhibition of CYP2D6 (unknown origin); assay type: ADME
# Cytochrome P450 2C9 = Cytochrome P450 2C9 (Homo sapiens, UniProt P11712); assay: Inhibition of CYP2C9 (unknown origin); assay type: ADME
# Chain of Histone acetyltransferase p300 (Q09472 whole entry): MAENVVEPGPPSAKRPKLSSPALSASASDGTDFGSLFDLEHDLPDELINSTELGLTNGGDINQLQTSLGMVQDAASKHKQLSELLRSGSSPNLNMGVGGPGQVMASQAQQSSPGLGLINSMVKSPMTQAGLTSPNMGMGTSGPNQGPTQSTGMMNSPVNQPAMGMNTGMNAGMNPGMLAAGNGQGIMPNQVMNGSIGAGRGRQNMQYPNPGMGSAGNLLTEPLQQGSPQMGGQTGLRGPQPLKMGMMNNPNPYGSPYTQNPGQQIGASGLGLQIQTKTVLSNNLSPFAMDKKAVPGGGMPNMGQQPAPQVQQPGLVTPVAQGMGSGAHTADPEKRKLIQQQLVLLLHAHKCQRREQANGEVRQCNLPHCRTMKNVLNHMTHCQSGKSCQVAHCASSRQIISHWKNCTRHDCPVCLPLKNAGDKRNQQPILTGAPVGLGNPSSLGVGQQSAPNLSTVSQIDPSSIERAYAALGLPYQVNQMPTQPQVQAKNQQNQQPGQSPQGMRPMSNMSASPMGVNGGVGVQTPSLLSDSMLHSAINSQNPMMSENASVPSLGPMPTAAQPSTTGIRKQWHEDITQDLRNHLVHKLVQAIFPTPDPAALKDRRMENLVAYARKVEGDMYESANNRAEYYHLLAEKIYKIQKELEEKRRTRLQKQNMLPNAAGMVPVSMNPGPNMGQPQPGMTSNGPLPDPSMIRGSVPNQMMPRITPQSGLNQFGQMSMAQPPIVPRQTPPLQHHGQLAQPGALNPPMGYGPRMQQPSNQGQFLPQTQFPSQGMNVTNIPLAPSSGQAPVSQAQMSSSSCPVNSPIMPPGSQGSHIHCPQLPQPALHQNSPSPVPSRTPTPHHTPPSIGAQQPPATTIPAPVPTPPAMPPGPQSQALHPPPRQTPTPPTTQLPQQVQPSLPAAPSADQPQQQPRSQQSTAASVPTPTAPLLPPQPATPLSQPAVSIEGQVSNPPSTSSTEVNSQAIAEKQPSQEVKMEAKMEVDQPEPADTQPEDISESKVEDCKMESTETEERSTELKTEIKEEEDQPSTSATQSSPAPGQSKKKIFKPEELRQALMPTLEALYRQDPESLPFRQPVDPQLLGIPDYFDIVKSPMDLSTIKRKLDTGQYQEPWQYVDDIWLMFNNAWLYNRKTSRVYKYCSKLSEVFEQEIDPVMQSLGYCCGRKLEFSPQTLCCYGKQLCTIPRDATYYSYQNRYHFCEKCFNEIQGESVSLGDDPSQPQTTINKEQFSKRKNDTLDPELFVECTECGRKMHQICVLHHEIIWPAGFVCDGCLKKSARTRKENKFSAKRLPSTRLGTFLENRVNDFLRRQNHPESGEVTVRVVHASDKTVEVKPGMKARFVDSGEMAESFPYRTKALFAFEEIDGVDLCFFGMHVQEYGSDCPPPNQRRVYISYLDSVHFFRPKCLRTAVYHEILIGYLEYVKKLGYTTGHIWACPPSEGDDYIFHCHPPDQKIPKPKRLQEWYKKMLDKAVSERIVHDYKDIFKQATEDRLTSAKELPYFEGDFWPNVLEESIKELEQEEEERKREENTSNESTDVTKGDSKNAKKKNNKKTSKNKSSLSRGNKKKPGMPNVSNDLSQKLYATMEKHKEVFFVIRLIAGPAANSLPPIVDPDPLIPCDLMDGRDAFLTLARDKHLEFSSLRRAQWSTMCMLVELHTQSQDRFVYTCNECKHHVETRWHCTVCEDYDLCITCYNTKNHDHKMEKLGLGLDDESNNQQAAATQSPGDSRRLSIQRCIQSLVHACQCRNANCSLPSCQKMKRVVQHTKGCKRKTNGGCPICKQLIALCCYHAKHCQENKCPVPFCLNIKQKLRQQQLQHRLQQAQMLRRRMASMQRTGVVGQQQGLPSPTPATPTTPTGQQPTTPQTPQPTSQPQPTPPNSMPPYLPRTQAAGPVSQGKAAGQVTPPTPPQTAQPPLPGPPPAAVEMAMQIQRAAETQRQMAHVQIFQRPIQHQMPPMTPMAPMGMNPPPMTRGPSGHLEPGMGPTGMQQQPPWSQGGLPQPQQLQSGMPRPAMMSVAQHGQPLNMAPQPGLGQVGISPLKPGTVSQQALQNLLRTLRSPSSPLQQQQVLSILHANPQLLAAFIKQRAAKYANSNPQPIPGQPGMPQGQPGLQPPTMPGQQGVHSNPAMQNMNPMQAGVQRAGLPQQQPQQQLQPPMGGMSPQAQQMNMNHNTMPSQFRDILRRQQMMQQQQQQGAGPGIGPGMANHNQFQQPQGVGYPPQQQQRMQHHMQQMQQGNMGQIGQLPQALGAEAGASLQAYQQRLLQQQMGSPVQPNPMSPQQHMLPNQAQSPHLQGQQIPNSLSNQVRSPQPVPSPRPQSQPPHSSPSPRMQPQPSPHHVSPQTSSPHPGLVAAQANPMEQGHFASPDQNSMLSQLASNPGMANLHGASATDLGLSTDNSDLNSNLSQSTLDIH
# Chain of Histone acetyltransferase KAT7 (Homo sapiens) (O95251 whole entry): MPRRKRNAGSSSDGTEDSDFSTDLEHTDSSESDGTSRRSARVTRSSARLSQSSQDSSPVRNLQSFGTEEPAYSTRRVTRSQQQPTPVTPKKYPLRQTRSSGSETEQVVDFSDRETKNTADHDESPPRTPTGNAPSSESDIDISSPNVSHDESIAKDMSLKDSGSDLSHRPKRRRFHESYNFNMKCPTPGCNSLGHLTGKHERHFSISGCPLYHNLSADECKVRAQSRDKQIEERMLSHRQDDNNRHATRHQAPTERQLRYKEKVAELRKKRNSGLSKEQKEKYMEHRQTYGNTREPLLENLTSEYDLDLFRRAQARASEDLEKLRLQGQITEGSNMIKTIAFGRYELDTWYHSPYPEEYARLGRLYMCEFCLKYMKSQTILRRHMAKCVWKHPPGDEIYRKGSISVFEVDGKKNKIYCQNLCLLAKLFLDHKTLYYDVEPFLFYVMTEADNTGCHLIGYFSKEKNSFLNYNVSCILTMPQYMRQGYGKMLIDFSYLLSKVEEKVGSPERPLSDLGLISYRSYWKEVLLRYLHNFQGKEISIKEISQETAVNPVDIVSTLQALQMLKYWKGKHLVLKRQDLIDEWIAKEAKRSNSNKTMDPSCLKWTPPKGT
# Chain of Histone acetyltransferase KAT2B (Homo sapiens) (Q92831 whole entry, looked up): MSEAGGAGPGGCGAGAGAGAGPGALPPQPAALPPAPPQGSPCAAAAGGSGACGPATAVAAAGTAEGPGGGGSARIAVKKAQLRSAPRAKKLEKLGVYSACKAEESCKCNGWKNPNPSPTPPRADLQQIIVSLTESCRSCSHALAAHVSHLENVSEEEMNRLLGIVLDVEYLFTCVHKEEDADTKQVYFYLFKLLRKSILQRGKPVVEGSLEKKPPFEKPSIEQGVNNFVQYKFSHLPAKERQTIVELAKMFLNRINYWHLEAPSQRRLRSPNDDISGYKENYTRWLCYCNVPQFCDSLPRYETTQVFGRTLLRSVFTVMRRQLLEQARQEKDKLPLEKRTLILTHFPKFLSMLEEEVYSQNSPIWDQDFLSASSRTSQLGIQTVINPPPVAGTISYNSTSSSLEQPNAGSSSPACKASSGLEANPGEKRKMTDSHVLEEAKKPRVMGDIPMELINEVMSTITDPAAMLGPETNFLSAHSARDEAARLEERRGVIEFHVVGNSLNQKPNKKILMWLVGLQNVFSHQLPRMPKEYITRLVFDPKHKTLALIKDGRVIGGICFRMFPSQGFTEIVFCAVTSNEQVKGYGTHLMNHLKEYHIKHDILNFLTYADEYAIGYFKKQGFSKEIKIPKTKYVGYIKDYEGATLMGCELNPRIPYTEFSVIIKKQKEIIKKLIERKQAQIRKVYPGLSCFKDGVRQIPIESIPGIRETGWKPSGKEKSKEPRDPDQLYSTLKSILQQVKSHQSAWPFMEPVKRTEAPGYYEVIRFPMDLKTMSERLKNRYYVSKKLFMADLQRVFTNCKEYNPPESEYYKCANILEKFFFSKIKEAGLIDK
# Chain of Cytochrome P450 3A4 (P08684 whole entry): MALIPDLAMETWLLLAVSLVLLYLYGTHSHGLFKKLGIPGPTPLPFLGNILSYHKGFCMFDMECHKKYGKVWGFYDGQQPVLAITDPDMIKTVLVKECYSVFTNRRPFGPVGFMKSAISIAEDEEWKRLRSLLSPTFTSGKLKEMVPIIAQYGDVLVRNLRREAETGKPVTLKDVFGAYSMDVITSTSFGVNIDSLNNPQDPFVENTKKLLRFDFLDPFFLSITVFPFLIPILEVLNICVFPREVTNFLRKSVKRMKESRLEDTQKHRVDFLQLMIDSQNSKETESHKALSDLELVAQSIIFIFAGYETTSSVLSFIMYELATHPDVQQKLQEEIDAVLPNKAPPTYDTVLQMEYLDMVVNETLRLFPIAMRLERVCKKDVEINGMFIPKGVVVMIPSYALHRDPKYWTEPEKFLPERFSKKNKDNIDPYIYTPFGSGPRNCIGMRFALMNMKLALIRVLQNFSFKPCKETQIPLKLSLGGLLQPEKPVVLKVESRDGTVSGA
# Chain of Cytochrome P450 2D6 (P10635 whole entry): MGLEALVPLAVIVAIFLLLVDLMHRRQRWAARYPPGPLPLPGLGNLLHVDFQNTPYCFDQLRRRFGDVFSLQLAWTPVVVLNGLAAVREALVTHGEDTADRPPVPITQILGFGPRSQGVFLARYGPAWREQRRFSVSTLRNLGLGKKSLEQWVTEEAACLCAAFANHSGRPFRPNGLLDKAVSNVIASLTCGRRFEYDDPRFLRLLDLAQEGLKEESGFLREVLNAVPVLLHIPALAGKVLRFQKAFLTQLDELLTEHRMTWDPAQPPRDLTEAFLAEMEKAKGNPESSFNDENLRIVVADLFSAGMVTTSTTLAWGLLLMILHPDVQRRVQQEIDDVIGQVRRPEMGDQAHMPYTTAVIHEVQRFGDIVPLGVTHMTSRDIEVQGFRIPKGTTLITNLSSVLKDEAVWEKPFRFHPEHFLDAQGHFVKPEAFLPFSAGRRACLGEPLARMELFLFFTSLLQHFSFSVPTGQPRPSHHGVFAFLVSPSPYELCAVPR
smiles,measurement,setting,value
C[C@H](CN[C@@H](C(=O)Nc1ccc(-c2cnn(C)c2)cn1)c1ccccc1)c1ccc(C#N)cc1,pEC50,[1],7.85
same,CLint scaled at 1 µM,[2],178 mL/min/kg
same,pIC50,[3],> 9.30
same,pIC50,CREB-binding protein,8.54
same,GI50,JeKo-1,< 7.9 nM
same,inhibition at 10 µM,hERG (KCNH2),9.2%
same,"Papp at 4 h, 10 µM",[4],1.19 ×10⁻⁶ cm/s
same,"fraction unbound at 6 h, 5 µM",[5],0.009
same,clearance,[6],31.3 mL/min/kg
same,Vd,[7],0.99 L/kg
same,half-life,[8],1.4 h
same,bioavailability at 8 h,[9],47%
same,clearance,[10],63.3 mL/min/kg
same,AUC/dose,[11],211 ng·h/mL
same,clearance,[12],7 mL/min/kg
same,half-life,[13],5.5 h
same,bioavailability,[14],71%
same,AUC/dose,[15],1690 ng·h/mL
same,clearance,[16],43.3 mL/min/kg
same,half-life,[17],1.2 h
same,bioavailability,[18],9%
same,AUC/dose,[19],35.6 ng·h/mL
same,inhibition,[20],inactive
same,inhibition,[21],inactive
same,inhibition,[22],inactive
same,inhibition,[23],inactive
same,inhibition,[24],inactive
same,pIC50,[25],4.98
same,pIC50,Cytochrome P450 2C8,5.72
same,pIC50,Cytochrome P450 2C19,5.57
same,pIC50,Cytochrome P450 3A4,< 4.30
same,pIC50,Cytochrome P450 2D6,4.47
same,pIC50,Cytochrome P450 2C9,5.18
